Screening data deposited in PubChem by several laboratories.
Rows were chosen to be rich in hits. Some 3.9% of all compounds tested hit in one or more screens of this group.
ANO1 block: blocks the mouse calcium-activated chloride channel TMEM16A; HEK293 TMEM16A/YFP iodide influx fluorescence, ionomycin; normalized B-score (activity score, 25-100; higher = stronger inhibition) at 10 µM; Q8BHY3; hit rate 1.2% among 310,000;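 active means ratio plate-corrected score three or more library SD toward inhibition, starting fluorescence score within five deviations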;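 further: score derived from kinetic fluorescence span divided by baseline fluorescence per well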
Target sequence (Q8BHY3 whole entry, looked up): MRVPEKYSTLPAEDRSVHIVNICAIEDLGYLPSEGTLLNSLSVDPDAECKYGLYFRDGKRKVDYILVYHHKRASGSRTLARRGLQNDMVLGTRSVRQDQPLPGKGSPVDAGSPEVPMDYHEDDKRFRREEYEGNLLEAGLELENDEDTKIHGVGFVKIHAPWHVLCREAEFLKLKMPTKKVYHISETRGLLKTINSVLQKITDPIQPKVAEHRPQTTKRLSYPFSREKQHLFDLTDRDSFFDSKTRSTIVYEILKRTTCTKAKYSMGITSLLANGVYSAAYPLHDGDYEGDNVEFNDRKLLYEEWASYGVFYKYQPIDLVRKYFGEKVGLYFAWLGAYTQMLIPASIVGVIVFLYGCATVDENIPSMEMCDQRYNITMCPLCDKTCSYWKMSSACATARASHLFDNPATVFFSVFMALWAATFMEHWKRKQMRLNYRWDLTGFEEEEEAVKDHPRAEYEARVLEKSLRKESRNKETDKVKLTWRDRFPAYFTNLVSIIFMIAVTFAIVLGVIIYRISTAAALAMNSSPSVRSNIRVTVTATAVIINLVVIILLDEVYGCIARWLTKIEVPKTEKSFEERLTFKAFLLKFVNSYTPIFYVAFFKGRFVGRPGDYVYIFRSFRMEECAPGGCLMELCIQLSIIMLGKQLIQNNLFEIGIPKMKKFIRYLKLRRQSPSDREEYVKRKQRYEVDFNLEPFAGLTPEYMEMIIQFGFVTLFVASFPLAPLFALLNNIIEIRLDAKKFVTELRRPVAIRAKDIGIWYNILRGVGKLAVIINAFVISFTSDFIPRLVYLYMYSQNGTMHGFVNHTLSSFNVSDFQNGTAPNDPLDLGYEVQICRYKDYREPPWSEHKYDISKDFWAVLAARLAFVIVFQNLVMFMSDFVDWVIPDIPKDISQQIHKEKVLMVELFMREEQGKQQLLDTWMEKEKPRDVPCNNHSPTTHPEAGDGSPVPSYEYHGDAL
CRFBP-R2 block: blocks CRF-induced signaling of the CRF-BP/CRF-R2 complex. HEK293 CRF-R2/CRF-BP, CRF-induced calcium fluorescence. inhibition, % at 11.8 µM. hit rate 0.59% among 350,000;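 active means inhibition of the ligand-induced calcium signal above about 50% at the single tested concentration, limit read from the data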
ANO1 activ: activates or potentiates the mouse TMEM16A chloride channel. Q8BHY3. HEK293 TMEM16A/YFP-H148Q/I152L, iodide quench fluorescence; stronger effect = lower value. B-score at 10 µM. hit rate 0.3% among 340,000. AID 623877;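 active means fluorescence-ratio B-score plate-corrected deviation score at least 3 library SD below zero, with starting fluorescence score within 5 deviations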;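 further: channel opened by trigger with iodide after compound preincubation; score built on the fluorescence ratio of max minus min over baseline; more negative score means more quench and so TMEM16A activation or potentiation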
TAAR1 antag: antagonists of human TAAR1; Q96RJ0; inhibition, % at 3 µM; hit rate 1.5% among 360,000; CHO RD-HGA16 TAAR1, Fluo-8 calcium fluorescence, antagonist;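 active means inhibition above a per-plate cutoff, the mean inhibition of test compounds on that plate plus 3 SD, cut at about 49% in these data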
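Test system: hTAAR1-expressing CHO RD-HGA16 cells, Gα16-coupled; Probe or stimulus: EC80 β-phenethylamine stimulus; Compound dosing: single nominal final test compound concentration of 3 µM; Timing: 140 s kinetic read after compound, 140 s after agonist; Signal: Fluo-8 calcium-sensitive fluorescence; Measure: % inhibition of agonist calcium response; Controls: DMSO and EC80 PEA controls.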
CRFR2-BP ag: CRF-BP/CRF-R2 complex agonism | HEK293 CRF-R2/CRF-BP, calcium dye fluorescence (FLIPR); percent of saturating CRF peptide response | activation, % at 13.2 µM | hit rate 0.46% among 350,000 | AID 588473;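 active means activation of at least 50%, plus an integration ratio under a set limit after plate pattern correction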
TAAR1 agonist: human TAAR1 agonism. AID 624467. CHO RD-HGA16 TAAR1, Fluo-8 calcium fluorescence; vehicle wells 0%, saturating PEA agonist 100%. activation, % at 3 µM. hit rate 0.99% among 360,000. Q96RJ0;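 active means activation above the mean activation of all test compounds in the run plus 3 SD, cut at about 38% in these data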
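test system = CHO RD-HGA16 cells carrying human TAAR1 plus Gα16 | schedule = 17-24 h seeding, 75 min 37 °C dye, 30 min RT | compound dosing = 3 µM single concentration | control set = DMSO and PEA EC100 | replicates = n 1 | signal = Fluo-8 fluorescence, 5 s baseline then 140 s kinetic read | measure = percent activation vs PEA EC100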
Each line names hits and unclear results; the compound was inactive in the other large screens.

O=C(NCc1ccc(Cl)cc1)c1ccc2ccccc2n1	none
Clc1ccc(-n2ncc3c(NCC4CCCO4)ncnc32)cc1 (configuration not stated)	TAAR1 antag 53.3
Cn1cc(/C=C2\SC(=O)NC2=S)c2ccccc21	ANO1 activ -4.62
O=c1c(/C=N/OCc2ccc(Cl)cc2Cl)c[nH]n1-c1cccc(Cl)n1	ANO1 block 25
O=NN(C(=O)NCc1cccnc1)C1CCCCC1	none (no result: ANO1 block, CRFBP-R2 block, ANO1 activ, CRFR2-BP ag)
O=C/C(=C\Nc1ccccn1)c1nc2cc(Cl)ccc2o1	CRFBP-R2 block 80.4
O=C(Nc1ccccc1)c1cccc(N2C(=O)C3C4C=CC(C5CC45)C3C2=O)c1 (configuration not stated)	none
CCCCCc1c(CC)ncn1CCc1ccccc1OC	TAAR1 antag 52.8, TAAR1 agonist 48.0 (no result: ANO1 block, CRFBP-R2 block, ANO1 activ, CRFR2-BP ag)
COc1ccc(N2CCN(C(=O)C(Cc3ccccc3)n3cccc3)CC2)cc1 (configuration not stated)	ANO1 activ -15
CC(=O)c1c(C)oc2ccc(N(C(C)=O)S(=O)(=O)c3cccc4cccnc34)cc12	TAAR1 antag 59
CCOc1ccc(N2C(=O)CC(SC(=NC)Nc3cccc(OC)c3)C2=O)cc1 (configuration not stated)	none
Cc1c(C(=O)NCc2cccnc2)sc2nc(-c3ccccc3)cn12	none
CC1=CC2=C(C=O)C(=O)C(C)(O)C(O)C2=CO1 (configuration not stated)	none (no result: ANO1 block, ANO1 activ)
O=C(COc1ccc2ccccc2c1)Nc1ccccc1C(=O)O	none
CCOC(=O)c1sc(NC(=O)CSc2nc(-c3ccco3)cc(C(F)(F)F)n2)c(C(=O)OCC)c1C	ANO1 activ -7.7 (no result: ANO1 block)
Cc1ccc(NC(=O)COc2ccccc2)cc1S(=O)(=O)N1CCCCC1	none (no result: ANO1 block, ANO1 activ)
Cc1ccc(C(O)(c2ccccc2)c2ccccc2C(C)N(C)C)c(C)c1 (configuration not stated)	TAAR1 agonist 41.2
CCCCc1c(-c2cccc(Br)c2)ncn1CCc1ccccc1OC	TAAR1 agonist 42.5 (no result: ANO1 block, CRFBP-R2 block, ANO1 activ, CRFR2-BP ag)
O=C(CSc1nnc(Cc2cc(=O)[nH]c(=O)[nH]2)n1-c1ccccc1)N1CCCC1	none
Cc1cc(Cl)ccc1OCC(=O)Nc1ccncc1	ANO1 block 25
Nc1ncnc2c1ncn2[C@@H]1O[C@H](CNC(=O)[C@@H](N)COCc2ccccc2)[C@@H](O)[C@H]1O	none (no result: ANO1 block, ANO1 activ, TAAR1 antag, TAAR1 agonist)
COC(=O)[C@H](CC(C)C)NC(=O)Cn1cnc2c(SC)nc(N)nc21	none (no result: ANO1 block, ANO1 activ)
COCC1CCCCN1C(=O)c1cccc(OC2CCN(S(C)(=O)=O)CC2)c1 (configuration not stated)	none
O=C(NNC(=O)c1cccc2ccccc12)c1ccc(-c2ccccc2)cc1	ANO1 activ -15
Cc1c(C(=O)NCc2cccnc2)sc2nc(-c3ccc(F)cc3)cn12	ANO1 activ -22
Cc1ccccc1/C=C1\Sc2ccc(C(=O)N3CCN(c4ccccn4)CC3)cc2N(C)C1=O	none (no result: TAAR1 antag, TAAR1 agonist)
COc1ccc(CCNC(=O)CN2C(=O)NC3(CCCCC3C)C2=O)cc1 (configuration not stated)	none (no result: ANO1 block)
CC(=O)n1cc([C@H]2C=C(C(=O)N3CCN(Cc4ccc5c(c4)OCO5)CC3)O[C@@H](OCc3ccc(CO)cc3)C2)c2ccccc21	TAAR1 antag 67
Cc1ccc(C2(C)CC(C)(C)N(C(=O)CSc3nnc(C)s3)c3ccccc32)cc1 (configuration not stated)	CRFBP-R2 block 115
N/C(=N\OC(=O)c1ccc(Cl)cc1Cl)c1ccncc1	none
CCOC(=O)c1cnc2c(c(C)nn2CC)c1NCCN1CCOCC1	none
Cc1ccccc1NC(=O)Cc1nc(COC(=O)COc2ccccc2C(C)C)cs1	TAAR1 antag 55 (no result: ANO1 block)
C[C@H](CO)N1C[C@H](C)[C@@H](CN(C)C(=O)Nc2ccccc2)Oc2c(NC(=O)Nc3ccc(C(F)(F)F)cc3)cccc2C1=O	TAAR1 antag 49 (no result: ANO1 block)
Cc1nn(C(=O)c2ccco2)c(C)c1Sc1ccc([N+](=O)[O-])cc1	none
COc1ccc([N+](=O)[O-])cc1NC(=O)Cc1ccccc1Cl	none
Cc1ccc(NC(=O)c2cc(NC(=O)/C=C\C(=O)O)ccc2N2CCCCC2)cc1	CRFBP-R2 block 95.4
CCS(=O)(=O)c1ncc(Cl)c(C(=O)Nc2ccc(C)cc2)n1	none
CCn1nc(C)cc1-c1nnc(Sc2ncc([N+](=O)[O-])s2)n1C	CRFBP-R2 block 97, ANO1 activ -9.8
CCn1cc2nc(SCC(=O)Nc3ccccc3F)n(Cc3ccccc3)c(=O)c2n1	none
NS(=O)(=O)c1ccc(CNC(=O)Cn2nc(C(F)F)cc2C(F)F)cc1	ANO1 activ -4.61 (no result: ANO1 block)
Cc1ccc(C(C)C)c2c1C(c1ccc3c(c1)OCO3)CC(=O)O2 (configuration not stated)	CRFR2-BP ag 66, TAAR1 agonist 47 (no result: ANO1 block)
CCC1CCCCN1S(=O)(=O)c1ccc(C(=O)Nc2nnc(-c3ccccc3Cl)o2)cc1 (configuration not stated)	ANO1 block 100, CRFR2-BP ag 126 (no result: TAAR1 antag, TAAR1 agonist)
CC(C)(C)c1n[nH]c(=S)n(/N=C/c2cccs2)c1=O	none
Cc1ccc(S(C)(=O)=O)cc1C(=O)NC(C)C1CC2CCC1C2 (configuration not stated)	none
CCS(=O)(=O)c1ccc(O)c(NC(=O)NC2CCCCC2)c1	none
CC(C)CC(N)c1csc(Nc2ccc(C(=O)N(C)Cc3ccccc3)cn2)n1 (configuration not stated)	none (no result: ANO1 block, CRFBP-R2 block, ANO1 activ, CRFR2-BP ag)
CC(OC(=O)CCN=C1NS(=O)(=O)c2ccccc21)C(=O)Nc1ccc(F)cc1 (configuration not stated)	none
CC(C)Cc1ccc(C(C)CC2=CCC(CN(C)C)C2=O)cc1 (configuration not stated)	TAAR1 antag 51 (no result: ANO1 block)
COc1ccc(-n2c(SCc3cn4c(C)cccc4n3)nc3ccccc3c2=O)cc1OC	none
O=C(CCc1nnc2ccc(NCc3ccco3)nn12)Nc1ccc(F)cc1F	none
COc1ccc(NC(=O)C(=O)NNC(=O)c2cccs2)c(OC)c1	CRFBP-R2 block 75
CC(C)NC(=S)NNc1nc2ccccc2s1	none
CCC(=O)N1CCc2cc(S(=O)(=O)NC(Cc3ccccc3)C(=O)O)ccc21 (configuration not stated)	none
Cc1ccc(-c2nn(C)c(=O)c3ccccc23)cc1CNC(=O)NC1CCCCC1	none
COc1cccc(OC)c1OCCCOc1ccc([N+](=O)[O-])cc1Cl	ANO1 block 100
CCCSc1nnc(NC(=O)Nc2ccc(F)cc2)s1	ANO1 block 100
COc1ccc(N2C(=O)CC(NNC(=O)c3ccco3)C2=O)cc1 (configuration not stated)	none
COc1cccc(CNCc2ccccc2Br)c1OC	none
Cc1cc(C)c2c(CN3CCN(Cc4ccccc4)CC3)cc(=O)oc2c1	none
COc1ccc(NC(=O)CSc2ccc3c4c(cccc24)C(=O)c2ccccc2-3)cc1	CRFR2-BP ag 104
